Activity calls are given as the source filed them. The rule behind the calls is not given here.
Legend:
[1] = target: T1, Hepatocyte growth factor activator serine protease (Homo sapiens, UniProt Q04756); assay: Inhibition of recombinant human HGFA serine protease domain using Boc-QLR-AMC as substrate preincubated for 30 mins followed by substrate addition by fluorescence based assay
T1 sequence (Q04756 whole entry): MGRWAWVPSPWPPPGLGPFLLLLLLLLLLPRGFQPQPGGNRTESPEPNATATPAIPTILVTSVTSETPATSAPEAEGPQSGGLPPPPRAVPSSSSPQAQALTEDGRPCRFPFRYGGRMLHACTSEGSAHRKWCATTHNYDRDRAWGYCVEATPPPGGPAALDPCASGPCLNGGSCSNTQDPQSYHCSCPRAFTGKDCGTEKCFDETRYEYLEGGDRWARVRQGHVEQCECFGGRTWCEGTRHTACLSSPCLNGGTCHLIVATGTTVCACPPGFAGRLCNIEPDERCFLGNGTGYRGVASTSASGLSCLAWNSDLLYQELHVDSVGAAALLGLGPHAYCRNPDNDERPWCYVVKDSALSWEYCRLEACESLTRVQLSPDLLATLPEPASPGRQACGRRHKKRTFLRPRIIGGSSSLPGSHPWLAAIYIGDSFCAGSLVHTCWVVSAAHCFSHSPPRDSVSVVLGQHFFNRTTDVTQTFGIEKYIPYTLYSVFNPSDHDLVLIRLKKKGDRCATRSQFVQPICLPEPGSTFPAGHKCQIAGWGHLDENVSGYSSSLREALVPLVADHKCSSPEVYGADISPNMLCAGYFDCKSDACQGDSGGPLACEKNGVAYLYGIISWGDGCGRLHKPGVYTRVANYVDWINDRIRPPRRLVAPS
Outline: (§1)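 Inhibitor in 11-point serial dilution (0-20 µM final, 2% DMSO) pre-incubated 30 min at room temperature with enzyme in TNC buffer (25 mM Tris, 150 mM NaCl, 5 mM CaCl2, 0.01% Triton X-100, pH 8). […] Hepsin activated beforehand 24 h at 37°C. Fluorescence ex 380/em 460 nm kinetic; four-parameter fit of velocities; mean of three experiments.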

[2] = Stability in mouse plasma assessed as half life; type: ADME, cell-free
[3] = Stability in human plasma assessed as half life; type: ADME, cell-free
Prothrombin = Prothrombin (Homo sapiens, UniProt P00734); assay: Inhibition of recombinant thrombin (unknown origin) using D-Phe-Pip-Arg-pNA as substrate preincubated for 30 mins followed by substrate addition by chromogenic assay
[4] = Plasma protein binding in mouse assessed as unbound fraction; type: ADME, cell-free
[5] = Half life in mouse plasma at 20 mg/kg, ip; type: ADME, organism-based; details: for t1/2: in vivo, 20 mg/kg
[6] = target: T2, Suppressor of tumorigenicity 14 protein (Homo sapiens, UniProt Q9Y5Y6); assay: Inhibition of recombinant human N-terminal met-His6-tagged matriptase catalytic domain (Gly596 to Val855 residues) expressed in Escherichia coli using Boc-QAR-AMC as substrate preincubated for 30 mins followed by substrate addition by fluorescence based assay; outline: as §1
T2 sequence (Q9Y5Y6 whole entry): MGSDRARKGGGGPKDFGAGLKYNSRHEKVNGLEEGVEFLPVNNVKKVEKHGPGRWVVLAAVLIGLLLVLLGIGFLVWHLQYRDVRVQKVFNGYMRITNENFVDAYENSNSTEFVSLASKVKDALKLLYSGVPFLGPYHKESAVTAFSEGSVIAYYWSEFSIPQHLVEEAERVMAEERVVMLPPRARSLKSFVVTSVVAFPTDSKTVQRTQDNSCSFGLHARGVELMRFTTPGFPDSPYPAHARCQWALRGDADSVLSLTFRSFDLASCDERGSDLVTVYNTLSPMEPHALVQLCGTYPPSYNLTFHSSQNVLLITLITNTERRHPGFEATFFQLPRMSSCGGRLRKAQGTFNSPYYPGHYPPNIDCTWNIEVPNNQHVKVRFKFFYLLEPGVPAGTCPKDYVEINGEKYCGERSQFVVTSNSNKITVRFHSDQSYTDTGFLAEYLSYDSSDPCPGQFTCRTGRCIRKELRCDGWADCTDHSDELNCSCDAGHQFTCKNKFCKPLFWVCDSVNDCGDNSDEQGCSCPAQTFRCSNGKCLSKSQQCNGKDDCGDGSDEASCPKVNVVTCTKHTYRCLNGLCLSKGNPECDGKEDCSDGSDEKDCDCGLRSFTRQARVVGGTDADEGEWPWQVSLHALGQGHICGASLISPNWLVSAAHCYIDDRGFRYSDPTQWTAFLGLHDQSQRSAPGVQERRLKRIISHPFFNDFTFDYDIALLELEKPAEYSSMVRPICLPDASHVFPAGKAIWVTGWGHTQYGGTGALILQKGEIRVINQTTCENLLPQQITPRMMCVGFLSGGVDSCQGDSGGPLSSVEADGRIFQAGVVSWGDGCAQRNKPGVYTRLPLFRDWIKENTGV

Serine protease hepsin = Serine protease hepsin (Homo sapiens, UniProt P05981); assay: Inhibition of recombinant human C-terminal 10-His tagged hepsin (Arg45 to Leu417) expressed in mouse myeloma cells using Boc-QAR-AMC as substrate preincubated for 30 mins followed by substrate addition by fluorescence based assay; type: single protein; outline: as §1
Coagulation factor X = Coagulation factor X (Homo sapiens, UniProt P00742); assay: Inhibition of recombinant C-terminal 10His-tagged human coagulation factor 10a (Leu24 to Lys488 residues) expressed in baculovirus infected Sf9 insect cells using Bz-Ile-Glu-Gly-Arg-pNA as substrate preincubated for 30 mins followed by substrate addition by chromogenic assay
HCC827 = assay: Cytotoxicity against human HCC827 cells assessed as reduction in cell viability at 20 nM after 72 hrs in presence of pro-HGF by crystal violet staining based assay; type: functional
Outline: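 HCC827 cells treated with gefitinib (20 nM) with or without pro-HGF (100 ng/ml) and with compound (0.1-1 µM). Viability by crystal violet staining after 72 h. Means±S.E.M., n=3-5; one-way ANOVA with Dunnett's test versus gefitinib plus pro-HGF.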

NCI-H596 [7] = assay: Inhibition of pro-HGF stimulated cell growth in human H596 cells at 500 nM by ELISA; type: functional, cell-based
NCI-H596 [8] = assay: Antitumor activity against human NCI-H596 cells xenografted in hHGF knock in NSG mouse assessed as tumor growth inhibition at 40 mg/kg, po administered daily for 14 to 16 days; type: functional, organism-based; details: time 14-16 day
Outline: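 Female hHGF-KI NSG mice given 2 million H596 cells, or males given 0.5 million. Dosing started at tumor volume ~40 or ~350 mm3. Daily oral dosing at 40 mg/kg for 16 or 14 days. Tumor growth compared with control-treated mice by ANOVA with Dunnett's test, n=3-6 per group.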

NCI-H596 [9] = assay: Antitumor activity against human NCI-H596 cells xenografted in hHGF knock in NSG mouse assessed as tumor growth inhibition at 40 mg/kg, po administered daily for 25 days; type: functional, organism-based; details: time 25.0 day
Outline: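 Prevention design in female hHGF-KI NSG mice injected with ten million H596 cells. Oral dosing at 40 mg/kg daily began immediately after injection and ran for 25 days. Tumor growth tracked, n=3-5 per group, Dunnett's test versus control.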

EBC-1 = assay: Cytotoxicity against human EBC-1 cells assessed as reduction in cell viability preincubated with pro-HGF for 24 hrs followed by compound addition and measured after 48 hrs by CellTiter-Glo assay; type: functional, cell-based
NCI-H596 [10] = assay: Inhibition of pro-HGF stimulated cell growth in human H596 cells at […] by ELISA; type: functional, cell-based; details: dose 33.3 µM

Structure (SMILES)	t1/2 [2] [h]	t1/2 [3] [h]	also measured
CC(=O)N[C@H]1CC(=O)NCCCC[C@@H](C(=O)N[C@@H](CCCNC(=N)N)C(=O)c2nccs2)NC(=O)[C@H](CC(C)C)NC1=O	> 4.818	> 4.818	IC50 [1]: > 20 µM
CC(=O)N[C@H]1CC(=O)NCCCC[C@@H](C(=O)N[C@@H](CCCNC(=N)N)C(=O)c2nc3ccccc3s2)NC(=O)[C@H](Cc2ccc(O)cc2)NC1=O	4.613	> 4.818	IC50 [1]: > 20 µM
CC(=O)N[C@H]1CC(=O)NCCCC[C@@H](C(=O)N[C@@H](CCCNC(=N)N)C(=O)c2nc3ccccc3s2)NC(=O)[C@H](CC(N)=O)NC1=O	> 4.818	> 4.818	
CSCC[C@@H]1NC(=O)[C@@H](NC(C)=O)CC(=O)NCCCC[C@@H](C(=O)N[C@@H](CCCNC(=N)N)C(=O)c2nc3ccccc3s2)NC1=O	> 4.818	> 4.818	
CC(=O)N[C@H]1CCCCNC(=O)CC[C@@H](C(=O)N[C@@H](CCCNC(=N)N)C(=O)c2nc3ccccc3s2)NC(=O)[C@H](CC(C)C)NC1=O	4.57	> 4.82	IC50 (Prothrombin): > 20 µM; fraction unbound [4]: 0.184; t1/2 [5]: 0.71 h
CC(=O)N[C@H]1CC(=O)NCCCC[C@@H](C(=O)N[C@@H](CCCNC(=N)N)C(=O)c2nc3ccccc3s2)NC(=O)[C@H]([C@@H](C)O)NC1=O	3.21	4.142	IC50 [1]: 11.8 µM; IC50 [6]: 0.0037 µM; IC50 (Serine protease hepsin): 0.0058 µM; IC50 (Coagulation factor X): 13.3 µM
CC(=O)N[C@H]1CC(=O)N(C)CCCC[C@@H](C(=O)N[C@@H](CCCNC(=N)N)C(=O)c2nc3ccccc3s2)NC(=O)[C@H](CC(C)C)NC1=O	> 4.82	> 4.82	IC50 [1]: 12 µM; half-life ([5]; plasma): 0.553 h
CC(=O)N[C@H]1CC(=O)NCCCC[C@@H](C(=O)N[C@@H](CCCNC(=N)N)C(=O)c2nc3ccccc3s2)NC(=O)[C@H](Cc2ccccc2)NC1=O	> 4.818	> 4.818	IC50 (Serine protease hepsin): 0.017 µM; t1/2 [5]: 1.61 h
CC(=O)N[C@H]1CCCCNC(=O)CC[C@@H](C(=O)N[C@@H](CCCNC(=N)N)C(=O)c2nc3ccccc3s2)NC(=O)[C@H](CCCNC(=N)N)NC1=O	2.6	2.52	IC50 (Prothrombin): > 20 µM; IC50 (Coagulation factor X): 0.155 µM; fraction unbound [4]: 0.259
CC(=O)N[C@H]1CC(=O)NCCCC[C@@H](C(=O)N[C@@H](CCCNC(=N)N)C(=O)c2nc3ccccc3s2)NC(=O)[C@H](CCC(N)=O)NC1=O	> 4.818	> 4.818	IC50 (Coagulation factor X): > 20 µM
CC(=O)N[C@H]1CC(=O)NCCCC[C@@H](C(=O)N[C@@H](CCCNC(=N)N)C(=O)c2nc3ccccc3s2)NC(=O)[C@H](C)NC1=O	4.353	3.602	IC50 (Coagulation factor X): > 20 µM
COc1cc2ncnc(Nc3ccc(F)c(Cl)c3)c2cc1OCCCN1CCOCC1			Activity (HCC827): inactive
CC(=O)N[C@H]1CCCCNC(=O)C[C@@H](C(=O)N[C@@H](CCCNC(=N)N)C(=O)c2nc3ccccc3s2)NC(=O)[C@H](CC(C)C)NC1=O	2.97	> 4.82	IC50 (Prothrombin): > 20 µM; IC50 [1]: > 20 µM; IC50 [6]: 0.02 µM; fraction unbound [4]: 0.853
Cn1cc(-c2ccc3nnc(C(F)(F)c4ccc5ncccc5c4)n3n2)cn1			inhibition (NCI-H596 [7]): Active; Activity (NCI-H596 [8]): Active; Activity (NCI-H596 [9]): Active; Activity (EBC-1): inactive
CC(=O)N[C@H]1CC(=O)NCCCC[C@@H](C(=O)N[C@@H](CCCNC(=N)N)C(=O)c2nc3ccccc3s2)NC(=O)[C@H](C(C)C)NC1=O	> 4.818	> 4.818	
CC(=O)N[C@H]1CC(=O)NCCCC[C@@H](C(=O)N[C@@H](CCCNC(=N)N)C(=O)c2nc3ccccc3s2)NC(=O)CNC1=O	> 4.818	> 4.818	
N=C(N)Nc1ccc(C(=O)Oc2ccc3cc(C(=N)N)ccc3c2)cc1			inhibition (NCI-H596 [10]): Active
